According to paper PMC5679012 (Chemistry (Weinheim an der Bergstrasse, Germany), 2017):

Assay: CO release kinetics by increase of fluorescence intensity in DMSO/PBS
Type: physicochemical
Conditions: fluorescence increase (450 nm); 100 μM; DMSO/PBS (pH = 7.4) 4:1, 37 °C
Procedure, shortened: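 Test compounds of scaffolds I and II were dissolved in DMSO/PBS (pH 7.4, 4:1) at 100 μM final and held at 37 °C. CO release was tracked as the rise in fluorescence intensity at 450 nm, read at successive time points. Each experiment was repeated three times independently.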

t1/2, half-life for CO release: ~12 min
Structure (SMILES): C#CC(C)(C)NC(=O)C1=C2C(=C(c3ccccc3)C1=O)c1cccc3cccc2c13 [BW-CO-111]
k, CO release rate: 3.31 ± 0.28 h⁻¹
